Assay results published in ChEMBL document CHEMBL3243989, “Antibacterial N-[omega, omega'-bis(alicyclic and aryl)-sec-alkyl]poly(methylene)triamine and -tetramine hydrochloride salts” (J Med Chem, 1979).
Active and inactive are the calls of the source. No cut-off for these calls is given here.

Key:
Salmonella = assay: Antibacterial activity against Salmonella schottmuelleri MB2837 assessed as growth inhibition; type: functional
Outline: (§1)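 MIC (µg/mL) by in vitro growth inhibition in an assay system at pH 7.4. Tetracycline was run routinely to check medium, incubation conditions and inoculum virility.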

Bacillus subtilis = assay: Antibacterial activity against Bacillus subtilis MB964 assessed as growth inhibition; type: functional; outline: as §1
Escherichia coli = assay: Antibacterial activity against Escherichia coli MB2884 assessed as growth inhibition; type: functional; outline: as §1
Staphylococcus aureus [1] = assay: Antibacterial activity against Staphylococcus aureus MB108 assessed as growth inhibition; type: functional; outline: as §1
Staphylococcus aureus [2] = assay: Antibacterial activity against Staphylococcus aureus MB2865 assessed as growth inhibition; type: functional; outline: as §1
[3] = tested on: Corynebacterium pseudodiphtheriticum; assay: Antibacterial activity against Corynebacterium pseudodiphtheriticum assessed as growth inhibition at 2 to 8 ug/mL; type: functional, organism-based
[4] = tested on: Bordetella bronchiseptica; assay: Antibacterial activity against Bordetella bronchiseptica MB3551 assessed as growth inhibition; type: functional; outline: as §1
Pseudomonas aeruginosa [5] = assay: Antibacterial activity against Pseudomonas aeruginosa MB418 assessed as growth inhibition; type: functional; outline: as §1
Streptococcus pyogenes = assay: Antibacterial activity against Streptococcus pyogenes assessed as growth inhibition at 2 to 8 ug/mL; type: functional, organism-based
Klebsiella aerogenes = assay: Antibacterial activity against Klebsiella aerogenes MB1503 assessed as growth inhibition; type: functional; outline: as §1
[6] = tested on: Bordetella bronchiseptica; assay: Antibacterial activity against Bordetella bronchiseptica MB905 assessed as growth inhibition; type: functional; outline: as §1
Proteus vulgaris = assay: Antibacterial activity against Proteus vulgaris MB838 assessed as growth inhibition at 200 ug/mL; type: functional, organism-based
Pasteurella multocida = assay: Antibacterial activity against Pasteurella multocida MB7 assessed as growth inhibition at 2 to 8 ug/mL; type: functional, organism-based
Pseudomonas aeruginosa [7] = assay: Antibacterial activity against Pseudomonas aeruginosa MB2245 assessed as growth inhibition; type: functional; outline: as §1

| SMILES | MIC (Salmonella) [µg/mL] | MIC (Bacillus subtilis) [µg/mL] | MIC (Escherichia coli) [µg/mL] | MIC (Staphylococcus aureus [1]) [µg/mL] | MIC (Staphylococcus aureus [2]) [µg/mL] | growth inhibition (GI) [3] | MIC [4] [µg/mL] | MIC (Pseudomonas aeruginosa [5]) [µg/mL] | growth inhibition (GI) (Streptococcus pyogenes) | MIC (Klebsiella aerogenes) [µg/mL] | MIC [6] [µg/mL] | growth inhibition (GI) (Proteus vulgaris) | growth inhibition (GI) (Pasteurella multocida) | MIC (Pseudomonas aeruginosa [7]) [µg/mL] |
| --- | --- | --- | --- | --- | --- | --- | --- | --- | --- | --- | --- | --- | --- | --- |
| Cl.NCCCNCCCNC(CCCC1CCCCC1)CCCC1CCCCC1 | 4 | 4 | 8 | 4 | 8 | inactive | 4 | 8 | Active | 4 | 4 | inactive | Active | 8 |
| CC1(C)C2CCC(C2)C1CCC(CCC1C2CCC(C2)C1(C)C)NCCNCCN.Cl (stereo unspecified) | 50 | 6 | 4 | 6 | 6 | inactive | 4 | 200 | Active | 10 | 4 | inactive | Active | > 200 |
| CC(C)(C)c1ccc(CCCC(CCCc2ccc(C(C)(C)C)cc2)NCCCNCCCN)cc1.Cl | 8 | 8 | 40 | 20 | 10 | inactive | 8 | 80 | Active | 40 | 8 | inactive | Active | 40 |
| CC1(C)C2CCC(C2)C1CCC(CCC1C2CCC(C2)C1(C)C)NCCCNCCCNCCCN.Cl (stereo unspecified) | 6 | 2 | 10 | 15 | 8 | inactive | 2 | 8 | Active | 30 | 2 | inactive | Active | 8 |
| Cc1ccc(C(C)(C)C)cc1CCCC(CCCc1cc(C(C)(C)C)ccc1C)NCCCNCCCNCCCN.Cl | 8 | 6 | 100 | 20 | 8 | inactive | 8 | 40 | Active | 200 | 8 | inactive | Active | 50 |
| CC1(C)C2CCC(C2)C1CCC(CCC1C2CCC(C2)C1(C)C)NCCNCCNCCCN.Cl (stereo unspecified) | 6 | 6 | 10 | 20 | 6 | inactive | 30 | 60 | Active | 10 | 6 | inactive | Active | 60 |
| CC1(C)C2CCC(C2)C1CCC(CCC1C2CCC(C2)C1(C)C)NCCNCCCNCCN.Cl (stereo unspecified) | 6 | 6 | 8 | 6 | 6 | inactive | 6 | 30 | Active | 10 | 8 | inactive | Active | 15 |
| CN(CCCNCCCN)C(CCC1CCCCC1)CCC1CCCCC1.Cl | 1 | 4 | 8 | 10 | 30 | inactive | 4 | 8 | Active | 4 | 6 | inactive | Active | 20 |
| CC(C)C1CCC(CCC(CCC2CCC(C(C)C)CC2)NCCCNCCCN)CC1.Cl (stereo unspecified) | 20 | 6 | 50 | 20 | 40 | inactive | 10 | 60 | Active | 50 | 10 | inactive | Active | 60 |
| CC1(C)C2CCC(C2)C1CCC(CCC1C2CCC(C2)C1(C)C)NCCCNCCCN.Cl (stereo unspecified) | 4 | 4 | 8 | 4 | 10 | inactive | 4 | 8 | Active | 4 | 4 | inactive | Active | 10 |
| Cl.NCCCNCCCNC(CCc1ccc2ccccc2c1)CCc1ccc2ccccc2c1 | 8 | 8 | 15 | 6 | 8 | inactive | 4 | 40 | Active | 20 | 4 | inactive | Active | 100 |
| CC1(C)C2CCC(C2)C1CCC(CCC1C2CCC(C2)C1(C)C)NCCCNCCNCCCN.Cl (stereo unspecified) | 4 | 4 | 30 | 4 | 8 | inactive | 4 | 30 | Active | 15 | 4 | inactive | Active | 15 |
| Cc1ccc(CCC(CCc2ccc(C)cc2)NCCCNCCCN)cc1.Cl | 10 | 4 | 50 | 30 | 50 | inactive | 6 | 60 | Active | 15 | 4 | inactive | Active | 40 |
| Cl.NCCCNCCCNC(CCCC1CC=CCC1)CCCC1CC=CCC1 (stereo unspecified) | 4 | 4 | 10 | 6 | 10 | inactive | 4 | 20 | Active | 6 | 2 | inactive | Active | 15 |
